Test results from ChEMBL document CHEMBL1148817, “Synthesis and radioligand binding studies of bis-isoquinolinium derivatives as small conductance Ca(2+)-activated K(+) channel blockers” (J Med Chem, 2007).

Columns and labels:
[1] = target: T1, Small conductance calcium-activated potassium channel (Rattus norvegicus, UniProt P70604+P70606+P70605); assay: Displacement of [125I]apamin from SK channel in Wistar rat cortex
How it was run: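 Rat cortex synaptosomes (0.2 mg protein/mL) incubated 1 h at 0 °C with 10 pM 125I-apamin and eight drug concentrations (10-4.5 to 10^-8 M) in 10 mM Tris-HCl pH 7.5, 5.4 mM KCl, 0.1% BSA. Nonspecific binding defined with 0.1 µM unlabeled apamin. Filtration on PEI-coated GF/C filters, scintillation counting, curve fitting.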

[2] = target: Small conductance calcium-activated potassium channel (Rattus norvegicus) (UniProt P70604+P70606+P70605); assay: Displacement of [125I]apamin from SK channel in Wistar rat cortex at 10 uM
[3] = target: T1, Small conductance calcium-activated potassium channel; assay: Blockade of SK channel in Wistar rat brain assessed as inhibition of apamin-sensitive after-hyperpolarisation
How it was run: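 Apamin-sensitive AHP area (mV s) measured as percent reduction, normalized to block by 300 nM apamin; four sweeps averaged. IC50 from Hill equation fit; mean ± SD, n = 3.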

| SMILES | Ki [1] [nM] | Activity [2] [%] | IC50 [3] [nM] |
| --- | --- | --- | --- |
| COc1cc2cc[n+](C)c(Cc3ccccc3Cc3c4cc(OC)c(OC)cc4cc[n+]3C)c2cc1OC.[I-].[I-] | 33 | > 58 | 3800 |
| COc1ccc(C[C@H]2c3cc(OC)c(OC)cc3CC[N+]2(C)C)cc1OC.[I-] [LAUDANOSINE METHIODIDE] |  | > 58 | 15000 |
| COc1cc2cc[n+](C)c(Cc3ccc(Cc4c5c(OC)c(OC)c(OC)cc5cc[n+]4C)cc3)c2c(OC)c1OC.[I-].[I-] | 280 | > 58 |  |
| COc1cc2cc[n+](C)c(Cc3cccc(Cc4c5cc(OC)c(OC)cc5cc[n+]4C)c3)c2cc1OC.[I-].[I-] | 106 | > 58 |  |
| COc1cc2cc[n+](C)c(CCCc3c4cc(OC)c(OC)cc4cc[n+]3C)c2cc1OC.[I-].[I-] | 196 | > 58 |  |
| C[n+]1ccc2ccccc2c1CCCCc1c2ccccc2cc[n+]1C.[I-].[I-] | 1962 | > 58 |  |
| COc1cc2cc[n+](C)c(CCCCCc3c4cc(OC)c(OC)cc4cc[n+]3C)c2cc1OC.[I-].[I-] | 150 | > 58 |  |
| C[n+]1ccc2ccccc2c1Cc1ccc(Cc2c3ccccc3cc[n+]2C)cc1.[I-].[I-] | 1103 | > 58 |  |
| C[n+]1ccc2ccccc2c1Cc1cccc(Cc2c3ccccc3cc[n+]2C)c1.[I-].[I-] | 132 | > 58 |  |
| COc1cc2cc[n+](C)c(CCCCc3c4cc(OC)c(OC)cc4cc[n+]3C)c2cc1OC.[I-].[I-] | 164 | > 58 |  |
| C[n+]1ccc2ccccc2c1CCCc1c2ccccc2cc[n+]1C.[I-].[I-] | 1687 | > 58 |  |
| C[n+]1ccc2ccccc2c1Cc1ccccc1Cc1c2ccccc2cc[n+]1C.[I-].[I-] | 438 | > 58 |  |
| COc1cc2cc[n+](C)c(Cc3ccc(Cc4c5cc(OC)c(OC)cc5cc[n+]4C)cc3)c2cc1OC.[I-].[I-] | 163 | > 58 |  |
| COc1cc2cc[n+](C)c(Cc3cccc(Cc4c5c(OC)c(OC)c(OC)cc5cc[n+]4C)c3)c2c(OC)c1OC.[I-].[I-] | 23 | > 58 | 2400 |
| C[n+]1ccc2ccccc2c1CCCCCc1c2ccccc2cc[n+]1C.[I-].[I-] | 1465 | > 58 |  |
| COc1cc2cc[n+](C)c(CCCCc3c4c(OC)c(OC)c(OC)cc4cc[n+]3C)c2c(OC)c1OC.[I-].[I-] | 42 | > 58 | 4400 |
| Cc1cc(N)c2ccccc2[n+]1CCCCCCCCCC[n+]1c(C)cc(N)c2ccccc21.[Cl-].[Cl-] [DEQUALINIUM CHLORIDE] | 221 | > 58 |  |
| COc1cc2cc[n+](C)c(Cc3ccccc3Cc3c4c(OC)c(OC)c(OC)cc4cc[n+]3C)c2c(OC)c1OC.[I-].[I-] | 35 | > 58 | 4100 |
| COc1cc2cc[n+](C)c(CCCc3c4c(OC)c(OC)c(OC)cc4cc[n+]3C)c2c(OC)c1OC.[I-].[I-] | 90 | > 58 |  |
